“Also recorded” adds a separate entry of the source.
Experiments:
human recombinant ATX [1] = biological target: T1, human recombinant ATX (Homo sapiens, UniProt Q13822); assay: ATX lysophospholipase D activity, FS-3 hydrolysis; type: biochemical; conditions: for ATX inhibitory activity (in words): FS-3 substrate; for mechanism: FS-3 0 to 10 μM, inhibitor 0, 0.5 × IC50 or 2 × IC50, best global fit
human recombinant ATX [2] = biological target: T1, human recombinant ATX; assay: ATX nucleotide pyrophosphatase activity, pNP-TMP hydrolysis; type: biochemical; conditions: 1 mM pNP-TMP, 4 nM ATX, compound 0 to 1 μM
Procedure, shortened: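 Human recombinant FLAG-tagged ATX was expressed in Sf9 insect cells and purified on anti-FLAG resin. Absorbance at 405 nm was read every 2 min for 1 h.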

[3] = tested on: 4T1-TaxR cancer stem-like cells (mammospheres); assay: 4T1-TaxR mammosphere viability with paclitaxel; type: cell-based, mouse
[4] = tested on: A2058 human melanoma cells; assay: ATX-mediated in vitro invasion assay; type: cell-based; conditions: exogenous LPC and recombinant ATX; for inhibition of A2058 cell invasion, screen at 10 μM: compared with 30; for inhibition of A2058 cell invasion (in words): dose–response
[5] = In vitro stability in 4T1 cell culture by LC-MS; type: in vitro ADME, mouse; conditions: 40 h of exposure to 4T1 cells
LPA1 = LPA1 (Homo sapiens, UniProt Q92633); assay: LPA-mediated Ca2+ mobilization, LPA1 RH7777 cells; type: cell-based; conditions: LPA1-elicited Ca2+ responses
Sequence of LPA1 (Q92633 whole entry, species assumed): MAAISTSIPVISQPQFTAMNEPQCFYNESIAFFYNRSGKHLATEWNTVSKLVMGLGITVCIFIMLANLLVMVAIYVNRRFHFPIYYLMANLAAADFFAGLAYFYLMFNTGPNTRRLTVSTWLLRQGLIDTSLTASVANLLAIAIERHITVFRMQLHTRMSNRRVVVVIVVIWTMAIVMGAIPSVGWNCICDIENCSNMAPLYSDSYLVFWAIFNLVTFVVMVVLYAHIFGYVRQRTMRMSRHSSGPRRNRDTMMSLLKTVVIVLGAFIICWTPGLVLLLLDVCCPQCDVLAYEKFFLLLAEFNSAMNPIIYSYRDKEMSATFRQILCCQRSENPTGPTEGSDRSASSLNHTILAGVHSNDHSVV
Procedure, shortened: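 Rat hepatoma RH7777 cells stably expressing LPA1 were seeded at 5 × 10^4 per well on poly-L-lysine, left overnight, then serum-deprived 4 h in HEPES-Krebs buffer pH 7.4. Cells were loaded 30 min with 4.5 μg/mL Fura-2AM plus 0.45% Pluronic F-127. […] The 340/510 and 380/510 nm ratio was read every 3.42 s for 70 s, normalized to LPA Emax, and fitted by variable-slope regression for IC50.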

Compound | ATX inhibitory activity (in words) (human recombinant ATX [1]) | pNP-TMP inhibition (human recombinant ATX [2]) | also measured
O=S(=O)(Nc1cccc(F)c1)c1cc(S(=O)(=O)N2CCOCC2)c(Cl)cc1Cl [Compound 22, 2,4-Dichloro-N-(3-fluorophenyl)-5-(morpholinosulfonyl)-benzenesulfonamide] | lost their ATX inhibitory activity | none | –
O=S(=O)(c1cc(-c2nc3cc(F)c(F)cc3[nH]2)c(Cl)cc1Cl)N1CCOCC1 [Compound 8, 4-((2,4-Dichloro-5-(5,6-difluoro-1H-benzo[d]imidazol-2-yl)-phenyl)sulfonyl)-morpholine] | failed to inhibit ATX | none | –
4-(2,4-Dichloro-5-(morpholinosulfonyl)benzamido)-2,6-difluoro-benzoic Acid [Compound 4] | inactive | none | –
CCCCCCCCCCCCCCCc1ccc(CP(=O)(O)O)cc1 [compound 30, (4-pentadecylbenzyl)phosphonic acid, reference compound] | – | – | resensitization of cancer stem-like cells to PT (in words) ([3]; 4T1-TaxR cells): effectively resensitized; further reduction of cell viability compared to PT alone ([3]; 4T1-TaxR mammospheres, PT 100 nM, compound 5 μM, 3 days): 25–30%
O=S(=O)(c1cc(C(=S)Nc2cc(F)c(F)c(F)c2)c(Cl)cc1Cl)N1CCOCC1 [Compound 14, 2,4-Dichloro-5-(morpholinosulfonyl)-N-(3,4,5-trifluorophenyl)-benzothioamide] | retained similar inhibitory activity as the amide analogues | none | fold IC50 improvement relative to parent compound 3 (human recombinant ATX [1]; ATX, FS-3): 3 fold; mechanism (human recombinant ATX [1]): competitive; inhibition of A2058 cell invasion, screen at 10 μM [4]: as effective as 30; inhibition of A2058 cell invasion (in words) [4]: inhibit ATX-dependent invasion; also recorded: dose dependently decreased A2058 cell invasion; in vitro stability (in words) [5]: significant stability
O=S(=O)(c1cc(CNc2ccc(F)c(F)c2)c(Cl)cc1Cl)N1CCOCC1 [Compound 10, N-(2,4-Dichloro-5-(morpholinosulfonyl)benzyl)-3,4-difluoroani-line] | inactive | none | –
O=S(=O)(c1cc(CNc2cc(F)c(F)c(F)c2)c(Cl)cc1Cl)N1CCOCC1 [Compound 11, N-(2,4-Dichloro-5-(morpholinosulfonyl)benzyl)-3,4,5-trifluoroani-line] | – | none | –
O=S(=O)(c1cc(C(=S)Nc2ccc(F)c(F)c2)c(Cl)cc1Cl)N1CCOCC1 [Compound 13, 2,4-Dichloro-N-(3,4-difluorophenyl)-5-(morpholinosulfonyl)-benzothioamide] | retained similar inhibitory activity as the amide analogues | none | –
O=S(=O)(c1cc(N(S(=O)(=O)c2cccc(F)c2)S(=O)(=O)c2cccc(F)c2)c(Cl)cc1Cl)N1CCOCC1 [Compound 20] | lost their ATX inhibitory activity | none | –
CN(C(=O)c1cc(S(=O)(=O)N2CCOCC2)c(Cl)cc1Cl)c1cccc(F)c1 [Compound 9, 2,4-Dichloro-N-(3-fluorophenyl)-N-methyl-5-(morpholinosulfonyl)benzamide] | only very weak potency | none | –
O=S(=O)(Nc1cc(F)c(F)c(F)c1)c1cc(S(=O)(=O)N2CCOCC2)c(Cl)cc1Cl [Compound 23, 2,4-Dichloro-5-(morpholinosulfonyl)-N-(3,4,5-trifluorophenyl)-benzenesulfonamide] | lost their ATX inhibitory activity | none | –
O=C(Nc1cccc(F)c1)c1cc(S(=O)(=O)N2CCOCC2)c(Cl)cc1Cl [Compound 3, 2,4-Dichloro-N-(3-fluorophenyl)-5-(morpholinosulfonyl)-benzamide] | – | none | mechanism (human recombinant ATX [1]): competitive; in vitro stability (in words) [5]: significant stability
O=C(Nc1cc(F)c(F)c(F)c1)c1cc(NN2CCOCC2)c(Cl)cc1Cl [Compound 25, 2,4-Dichloro-5-(morpholinoamino)-N-(3,4,5-trifluorophenyl)-benzamide] | completely lost ATX inhibitory activity | none | –
O=S(=O)(c1cc(C(=S)Nc2cccc(F)c2)c(Cl)cc1Cl)N1CCOCC1 [Compound 12, 2,4-Dichloro-N-(3-fluorophenyl)-5-(morpholinosulfonyl)-benzothioamide] | retained similar inhibitory activity as the amide analogues | none | –
O=S(=O)(c1cc(C(=S)Nc2cc(Cl)c(F)c(Cl)c2)c(Cl)cc1Cl)N1CCOCC1 [Compound 15, 2,4-Dichloro-N-(3,5-dichloro-4-fluorophenyl)-5-(morpholinosulfonyl)-benzothioamide] | retained similar inhibitory activity as the amide analogues | none | –
O=S(=O)(c1cc(-c2nc3cccc(F)c3o2)c(Cl)cc1Cl)N1CCOCC1 [Compound 7, 2-(2,4-Dichloro-5-(morpholinosulfonyl)phenyl)-7-fluorobenzo[d]-oxazole] | failed to inhibit ATX | none | –
CN1CCN(S(=O)(=O)c2cc(C(=S)Nc3cc(Cl)c(F)c(Cl)c3)c(Cl)cc2Cl)CC1 [Compound 29, 2,4-Dichloro-N-(3,5-dichloro-4-fluorophenyl)-5-((4-methylpipera-zin-1-yl)sulfonyl)-benzothioamide] | – | none | –
O=S(=O)(Nc1cc(S(=O)(=O)N2CCOCC2)c(Cl)cc1Cl)c1cccc(F)c1 [Compound 19] | lost their ATX inhibitory activity | none | –
O=C(Nc1cc(F)c(F)c(F)c1Br)c1cc(S(=O)(=O)N2CCOCC2)c(Cl)cc1Cl [Compound 5, N-(2-Bromo-3,4,5-trifluorophenyl)-2,4-dichloro-5-(morpholinosulfonyl)benzamide] | – | none | –

Continued, in another order:

ATX inhibitory activity (in words) (human recombinant ATX [1]) | pNP-TMP inhibition (human recombinant ATX [2]) | Compound | also measured
poorly active | none | O=C(Nc1cc(Cl)c(Cl)c(Cl)c1)c1cc(S(=O)(=O)N2CCOCC2)c(Cl)cc1Cl [Compound 3d, 2,4-Dichloro-5-(morpholinosulfonyl)-N-(3,4,5-trichlorophenyl)-benzamide] | –
– | none | CN1CCN(S(=O)(=O)c2cc(C(=O)Nc3cc(Cl)c(F)c(Cl)c3)c(Cl)cc2Cl)CC1 [Compound 28b, 2,4-Dichloro-N-(3,5-dichloro-4-fluorophenyl)-5-((4-methylpiperazin-1-yl)sulfonyl)benzamide] | –
– | none | CS(=O)(=O)N(C(=O)c1cc(NN2CCOCC2)c(Cl)cc1Cl)c1cc(F)c(F)c(F)c1 [Compound 26a, 2,4-Dichloro-N-(methylsulfonyl)-5-(morpholinoamino)-N-(3,4,5-trifluorophenyl)-benzamide] | –
– | none | N#Cc1c(F)cc(NC(=O)c2cc(S(=O)(=O)N3CCOCC3)c(Cl)cc2Cl)cc1F [Compound 3h, 2,4-Dichloro-N-(4-cyano-3,5-difluorophenyl)-5-(morpholinosulfonyl)benzamide] | –
poorly active | none | COc1cc(NC(=O)c2cc(S(=O)(=O)N3CCOCC3)c(Cl)cc2Cl)cc(OC)c1OC [Compound 3e, 2,4-Dichloro-5-(morpholinosulfonyl)-N-(3,4,5-trimethoxyphenyl)-benzamide] | –
– | none | O=C(Nc1cc(Cl)c(F)c(Cl)c1)c1cc(S(=O)(=O)N2CCOCC2)c(Cl)cc1Cl [Compound 3g, 2,4-Dichloro-N-(3,5-dichloro-4-fluorophenyl)-5-(morpholinosulfonyl)benzamide] | fold higher potency of 3g over 3f (human recombinant ATX [1]; ATX, FS-3): 2 fold; mechanism (human recombinant ATX [1]): competitive; antagonist activity at LPA1 (in words) (LPA1): exhibited antagonist activity; also recorded: effective in antagonizing LPA1-elicited Ca^2+ responses
– | none | COC(=O)c1c(F)cc(NC(=O)c2cc(S(=O)(=O)N3CCOCC3)c(Cl)cc2Cl)cc1F [Compound 3i, Methyl 4-(2,4-Dichloro-5-(morpholinosulfonyl)benzamido)-2,6-difluorobenzoate] | –
– | none | CN1CCN(S(=O)(=O)c2cc(C(=O)Nc3cc(F)c(F)c(F)c3)c(Cl)cc2Cl)CC1 [Compound 28a, 2,4-Dichloro-5-((4-methylpiperazin-1-yl)sulfonyl)-N-(3,4,5-trifluorophenyl)-benzamide] | –
poorly active | none | O=C(Nc1c(F)c(F)c(F)c(F)c1F)c1cc(S(=O)(=O)N2CCOCC2)c(Cl)cc1Cl [Compound 3c, 2,4-Dichloro-5-(morpholinosulfonyl)-N-(perfluorophenyl)-benzamide] | –
– | none | O=C(Nc1ccc(F)c(F)c1)c1cc(S(=O)(=O)N2CCOCC2)c(Cl)cc1Cl [Compound 3a, 2,4-Dichloro-N-(3,4-difluorophenyl)-5-(morpholinosulfonyl)-benzamide] | fold IC50 improvement relative to parent compound 3 (human recombinant ATX [1]; ATX, FS-3): 4 fold; mechanism (human recombinant ATX [1]): competitive; inhibition of A2058 cell invasion, screen at 10 μM [4]: as effective as 30; inhibition of A2058 cell invasion (in words) [4]: inhibit ATX-dependent invasion; also recorded: dose dependently decreased A2058 cell invasion

From paper PMC7938327 (Journal of medicinal chemistry, 2017)
